Test results from PubChem BioAssay.
A number with no mark means an inactive call. Records with an inconclusive call do not appear. Calls of active or inactive are those of the source.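 The calls were made as follows, unless noted: active = inhibition over a set limit, the all-compound mean plus 3 SD, in both replicate runs; inconclusive = over that limit in just one replicate run; inactive = at or under that limit in both runs.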

How the values were obtained:
[1] = OD615 S. cerevisiae growth inhibition, permissive medium, pilot counter-assay, permissive growth control for S. cerevisiae lifespan shortening project (AID 705;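 active = growth inhibition above 25% in both replicates, a cutoff set 3 SD above the mean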); settings: OD615, 24 h, at 10 µM, hits give high values
Summary of the method: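 System: Engineered DeaD yeast | Buffer or medium: SC raffinose/galactose permissive medium | Doses: 10 µM single dose, 0.25% DMSO | Times: 24 h exposure, 30 °C | Measured by: OD615 turbidity read | Read-out: Yeast growth inhibition indicated by reduced 24 h OD615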

[2] = Restrictive medium S. cerevisiae growth inhibition, OD615, pilot screen of yeast lifespan reduction project, restrictive growth control (AID 706;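 active = growth inhibition above a set limit, 3 SD over mean compound inhibition, in both replicates, cut at about 43% in these data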;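 also: modified DeaD lifespan yeast strain shifted to restrictive glucose medium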); settings: OD615, 48 h, at 10 µM, hits give high values
Summary of the method: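 Assay system: engineered S. cerevisiae DeaD strain; Buffer or medium: CSMM-D glucose medium; Dosing: 10 µM compound, 0.25% DMSO; Times: cell pre-growth 4 h, compound exposure 48 h, 30 °C; Detection: absorbance (optical density) measured at 615 nm.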

[3] = viability gain of MRP-1-high H69AR cells under doxorubicin, pilot screen, MRP-1 activator project, CellTiter-Glo, duplicate (AID 807;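 active = viability increase at or above a cutoff of the median across tested compounds plus 3 SD, cut at about 8.5% in these data, passing the limit was not always enough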;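 also: compound pretreatment 18-22 h then 72 h combined with doxorubicin; 0% = doxorubicin alone and 100% = vehicle without doxorubicin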); settings: H69AR viability with doxorubicin, CellTiter-Glo luminescence; at 10 µM; hits give high values
[4] = growth suppression of beta-catenin knockout HCT116, pilot screen, human colon tumor cells (AID 823;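 active = cell viability at or below a set limit in both duplicate runs, the limit being the all-compound median minus 4 SD, cut at about 23% in these data, passing the limit was not always enough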;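 also: 0% = wells killed by 20 µM Hyamine and 100% = untreated DMSO cell wells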); settings: CellTiter-Glo, 60 h, at 10 µM, hits give low values
[5] = growth suppression of PTEN-deleted HCT116, pilot screen, cell-based, HCT116 clonal line, CellTiter-Glo (AID 824;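 active = viability at or below 27.92% in each of two runs, the all-compound median minus 4 SD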;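 also: 0% = 20 µM Hyamine control and 100% = vehicle cell control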); settings: 60 h, at 10 µM, hits give low values
[6] = inhibitors of the yeast RAM network, pilot screen, dse1pr::URA3 reporter, 5-FOA selection (AID 869);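 also: 0% = DMSO wells with no growth and 100% = 10 µM 1-NA-PP1 with full growth; RAM network block rescues cells from 5-FOA so hits raise OD615 growth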; settings: S. cerevisiae dse1pr::URA3 5-FOA growth, OD615, 2 d; at 10 µM; hits give high values; strain carries analog-sensitive mutant Cbk1 kinase
[7] = RAM signaling pathway blockade in yeast – S. cerevisiae, Pdr1DBD-CYC8 efflux-inhibited sensitized strain, primary screen (AID 1298;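 active = RAM network inhibition above 8.4% in each of two replicates, 3 SD over the compound average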;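 also: 0% = DMSO untreated cells without growth and 100% = 10 µM 1-NA-PP1 full growth; higher means more yeast growth rescued from 5-FOA killing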); settings: S. cerevisiae cbk1-as DSE1-URA3 strain, 5-FOA growth OD615, 2 d; at 50 µM; hits give high values

| Compound | growth inhibition [1] [%] | growth inhibition [2] | viability increase [3] [%] | viability [4] | viability [5] | inhibition [6] [%] | RAM network inhibition [7] [%] |
| --- | --- | --- | --- | --- | --- | --- | --- |
| COc1cccc2cc3c(=O)n(-c4ccccc4)nc-3oc12 | -29.6 | -20.8% | -7.1 | 97.2% | 92.1% | 2.73 | 3.19 |
| O=C1c2oc3ccc(F)cc3c(=O)c2C(c2ccncc2)N1CCN1CCOCC1 (stereo not drawn) | 3.02 | 3.27% | 0.53 | 110% | 99.2% | 1.26 | 0.47 |
| COc1ccccc1NC(=O)Cc1noc(CSc2nnc(C)s2)n1 | -3.75 | 0.765% | -2.11 | 97.2% | 97.6% | 0.43 | 5.03 |
| COc1ccc2ccccc2c1C1CC(=O)N2CN(Cc3ccco3)CSC2=C1C#N (stereo not drawn) | 1.42 | 16.4% | -5.39 | 82.5% | 80.9% | 3.5 | 3.82 |
| O=C(C(c1ccccc1)c1ccccc1)N1CCOCC1 | -6.96 | 1.92% | -1.34 | 100% | 95.9% | 0.87 | 0.31 |
| Cc1ccc(-c2nc(CS(=O)CC(=O)NCCN3CCOCC3)c(C)o2)cc1 (stereo not drawn) | -6.06 | 2.29% | -0.04 | 92.9% | 98% | 1.84 | 2.15 |
| O=C(NCC1CCCO1)c1ccc2nc(N3CCCCC3)sc2c1 (stereo not drawn) | -2.59 | -4.53% | -0.46 | 102% | 96.8% | 2.37 | 1.03 |
| COc1ccc(OCC(=O)Nc2cc(-c3nn4c(C)nnc4s3)ccc2C)cc1 | 0.16 | 0.525% | -1.72 | 106% | 94% | 0.755 | 5.36 |
| N#CC1=C(N)SC(N)=C(C#N)C1C1CC=CCC1 (stereo not drawn) | -18.9 | -10.4% | -0.79 | 108% | 97.5% | 2.11 | 0.74 |
| Cc1cccc(C2Nc3ccccc3C(=O)N2c2ccccc2)n1 (stereo not drawn) | -13.9 | -8.88% | -2.08 | 94.1% | 101% | 2.28 | 2.46 |
| O=C(Nc1ccc(Oc2ccccc2)cc1)c1cnc2n(c1=O)CCS2 | -16.5 | -12.6% | 5.46 | 68.8% | 65.9% | 3.62 | 8.2 |
| COc1ccccc1C1C(C(N)=O)=C(C)Nc2nc(-c3ccccc3Cl)nn21 (stereo not drawn) | -4.68 | -4.21% | -2.13 | 92.9% | 95.8% | 0.48 | -2.19 |
| Cc1ccccc1-c1nnc(SCC(=O)Nc2ccc3c(c2)OCCO3)n1N | -1.12 | 10.1% | -2.18 | 96.7% | 91.7% | 0.6 | -0.27 |
| COc1ccc2c(Cl)c(-c3nnc(SCC(N)=O)n3C)sc2c1 | -2.31 | 11.7% | -2.99 | 106% | 94% | 1.43 | 0.69 |
| Cc1ccccc1NC(=O)CN1C(=O)COc2ccc(Cl)cc21 | -14.1 | -18% | 1.63 | 95% | 87.9% | 0.995 | 4.92 |
| CCOC(=O)CN1C(=O)C(O)(CC(=O)c2ccccn2)c2ccccc21 (stereo not drawn) | -10.3 | 3.35% | -4.5 | 82.8% | 92% | 1.31 | 1.78 |
| OCCN1CCN(Cc2cccc(Oc3ccc(Cl)cc3)c2)CC1 | -4.24 | -1.81% | -3.74 | 63.2% | 73.1% | 2.6 | -0.21 |
| COc1cc(OC)cc(-c2nc(-c3ccc(Br)cc3)no2)c1 | -13.6 | -13.2% | 1.86 | 94% | 89.2% | 3.5 | 8.01 |
| COc1ccc(C)cc1NC(=O)c1ccoc1C | -1.21 | 4.09% | 0.93 | 99.5% | 87.8% | 0.62 | 7.87 |
| O=C(C1CCC(CNc2c(N3CCCCC3)c(=O)c2=O)CC1)N1CCCCC1 (stereo not drawn) | -8.65 | -19.7% | -1.79 | 94.3% | 93.6% | 1.09 | 7.26 |
| COCCN1C=C(C(=O)OC)C(c2ccc(OC)c(OC)c2)C(C(=O)OC)=C1 | -4.43 | -9.06% | -0.95 | 98% | 100% | 1.43 | -0.97 |
| CC1=C(C#N)C(c2cccnc2)C2=C(CC(C)(C)CC2=O)N1 (stereo not drawn) | 1.49 | -0.735% | -2.91 | 94.2% | 99.6% | 1.09 | 3.92 |
| O=C(CCc1ccccc1)Nc1nnc(-c2cccs2)o1 | -12.3 | -2.62% | -4.02 | 103% | 97.3% | 1.6 | 3.35 |
| Cc1cc(C)n(/N=C/c2c[nH]c3ccccc23)c(=O)c1 | -12.3 | -5.84% | -3.53 | 100% | 102% | 0.785 | 2.38 |
| CSc1nnc(Cn2c(=O)sc3ccccc32)n1-c1ccccc1 | -2.55 | 3.38% | -0.84 | 104% | 102% | 2.03 | 2.08 |

| Compound | growth inhibition [1] [%] | growth inhibition [2] | viability increase [3] [%] | viability [4] | viability [5] | inhibition [6] [%] | RAM network inhibition [7] [%] |
| --- | --- | --- | --- | --- | --- | --- | --- |
| Cc1ccc2oc(Nc3nc(C)cc(C)n3)nc2c1 | -6.34 | 13.1% | 0.49 | 102% | 94.8% | 1.01 | 0.61 |
| CCC1CCCCN1C(=O)CSc1nnc(-c2cccc(Cl)c2)o1 (stereo not drawn) | 8.15 | 46.1% (active) | -3.24 | 86.8% | 91.5% | 1.4 | 1.06 |
| CCOC(=O)c1ccccc1NC(=O)Cn1cnc2c(nnn2-c2ccc(C)cc2)c1=O | -7.68 | 4.12% | -4.32 | 97% | 88% | 2.62 | 3.5 |
| CCCC(=O)NCCCc1nc2ccccc2[nH]1 | -8.81 | -14.7% | 1.33 | 108% | 100% | 1.45 | 2.55 |
| CCC(CO)N=CC1=C(O)CC(C)(C)CC1=O (stereo not drawn) | 3.97 | -5.8% | -0.8 | 102% | 98.8% | -0.06 | 0.21 |
| COC(=O)C(C)Sc1nnc(Cc2cc(=O)[nH]c(=O)[nH]2)n1-c1cccc(OC)c1 (stereo not drawn) | -7.95 | -0.1% | 0.21 | 104% | 108% | 2.8 | 3 |
| O=C(NCCOC(=O)c1ccc(S(=O)(=O)N2CCOCC2)cc1)c1cccnc1 | -19.9 | -9.85% | -0.91 | 89.8% | 91.7% | 2.44 | 2.11 |
| COc1ccccc1CNC(=O)CS(=O)Cc1nc(-c2ccccc2C)oc1C (stereo not drawn) | -4.17 | 12.7% | -0.18 | 101% | 93.4% | 1.66 | 2.33 |
| CCN1CCN(CCCNC(=O)Cn2cc3c(n2)CCCC3)CC1 | -5.34 | 0.355% | -1.2 | 108% | 97.2% | 0.945 | 0.76 |
| CN1CCN(c2ccccc2NC(=O)Cc2cn(C)c3ccccc23)CC1 | 3.05 | -4.69% | -2.96 | 92.8% | 93.7% | -0.845 | 2.59 |
| Cc1noc(NS(=O)(=O)c2ccc(NC(=O)CSc3nc4c(cc3C#N)CCCC4)cc2)c1C | 2.36 | 3.98% | 0.62 | 109% | 101% | 2.52 | 2.9 |
| CC(C)(C)c1ccc(S(=O)(=O)N2CCCCC2C(=O)NCc2ccccn2)cc1 (stereo not drawn) | -24.9 | -29% | -2.34 | 93% | 84.6% | 0.13 | 5.71 |
| Cc1cccc(OCc2nnc(SCC(=O)NCCc3ccccc3)o2)c1 | -3.83 | -15.6% | -1.67 | 98% | 95.2% | 3.1 | 1.99 |
| C=CCn1c(CSc2nc3ccccc3s2)nnc1SCC(=O)NCc1ccco1 | 1.06 | 30.4% | -3.87 | 96.6% | 90.4% | 0.105 | 2.19 |
| O=C(NCCc1ccccc1)c1ccc(Br)o1 | -7.62 | 1.48% | 0.4 | 104% | 103% | 0.77 | 1.44 |
| COc1ccc(CCNC(=O)CN2CCOc3ccccc32)cc1OC | -23.7 | 13.9% | -6.27 | 100% | 96.8% | 0.49 | 1.27 |
| CCOC(=O)Cn1c(=O)oc2cc(S(=O)(=O)N3CCN(c4ccccn4)CC3)ccc21 | 10.4 | 6.56% | -2.64 | 96.3% | 99.5% | 0.75 | 3.64 |
| CC(=O)c1c(NCc2ccccc2)nc(=O)n(-c2ccccc2)c1C | -4.12 | 4.42% | -1.28 | 94.7% | 97% | 1.98 | 4.07 |
| Cc1c(C#N)c2ncn(Cc3ccccc3)c(=O)c2n1-c1ccccc1 | -19.7 | -0.37% | -3.74 | 81.1% | 83.8% | 0.47 | 4.19 |
| Cc1cc(OCC(=O)C(C)(C)C)c2c(C)c(C)c(=O)oc2c1 | -18.8 | -20.7% | -6.01 | 79.9% | 73.8% | 0.31 | 6.85 |
| Cc1nc2cc(-c3cccc(F)c3)nn2c(C)c1CCC(=O)N1CCN(c2ccccn2)CC1 | -0.315 | 3.5% | -1.74 | 87.2% | 77.1% | 0.32 | 4.65 |
| CCN1CCN(CCNC(=O)C2CCN(Cc3nc(-c4ccc(Cl)cc4)oc3C)CC2)CC1 | -6.21 | -7.59% | -3.29 | 62.3% | 70.1% | 1.29 | 3.67 |
| CN(C(=O)CSc1nc(N)nn1-c1ccccc1)c1ccccc1 | -7.03 | 4.13% | -0.53 | 104% | 99% | 0.325 | 2.3 |
| O=C(CCS(=O)(=O)c1ccccc1)Nc1nc(-c2ccccn2)cs1 | -9.64 | -13.3% | -8.92 | 8.11% (active) | 6.03% (active) | 1.85 | 3.99 |
